Most compounds without a hit are left out; they make up all but 1.9% or so of the library.
LMPTP block = blocks human LMPTP phosphatase; recombinant LMPTP-A, OMFP fluorogenic substrate, fluorescence intensity; AID 651560; 0.22% of 360,000 active; inhibition, % at 20 µM;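 active = compounds that cut the enzyme signal by at least half of the control window in the single-dose screen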
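Test system – LMPTP-A enzyme · Amount – LMPTP-A at 0.625 nM final in the reaction · Buffer or medium – Bis-Tris pH 6.0, DTT, detergent · Reagent – OMFP 400 µM · Doses – single 20 µM dose · Schedule – reaction 50 min, room temperature, dark · Detection – fluorescence intensity of OMFP turnover product · Evaluation – percent inhibition versus substrate-only and uninhibited controls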
Scp1 inh = blocks human Scp-1 phosphatase activity. Recombinant Scp1, phosphopeptide, malachite green phosphate absorbance. Q9GZU7. AID 493091. inhibition, % at 20 µM. 0.88% of 340,000 active;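 active = inhibition above about 50% at 20 µM, limit read from the data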
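Assay system: SCP-1 catalytic fragment, aa 76-261 | Buffer or medium: Tris acetate buffer pH 5.5 with MgCl2 and Tween-20 | Compound: One concentration, 20 µM, with 1.0% DMSO | Also added: Phospho 17-mer peptide substrate | Signal: Absorbance at 630 nm | Incubation: 45 min enzyme reaction at room temperature | Measure: % inhibition of SCP-1 phosphate liberation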
CSN deneddyl inh = CSN deneddylation inhibition; Purified CSN, SCF-Nedd8-OG deneddylation, fluorescence polarization; inhibition, % at 12.5 µM; Q92905; 0.38% of 360,000 active;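 active = pattern-corrected inhibition above about 35%, with an unprinted fluorescence ratio check between 0.5 and 1.5, limit read from the data, passing the limit was not always enough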
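Material: purified human Csn5 enzyme expressed in HEK293T cells / Medium: Tris buffer pH 7.5, NaCl, DTT, Tween-20, trehalose, ovalbumin / Compound dosing: 12.5 µM single point / Schedule: 90 min incubation of compound, enzyme and substrate at room temperature / Signal: fluorescence polarization of the substrate / Control set: no-enzyme wells high, enzyme-with-substrate wells low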
DNMT1 inh = blocks human DNA methyltransferase DNMT1; DNMT1 molecular beacon, Hinp1I cleavage, fluorescence; 0.83% of 360,000 active; P26358; inhibition (reported as % activation of signal), % at 10 µM; in the data active = inhibition above about 50%
STEP inh = inhibitors of human striatal-enriched phosphatase STEP | P54829 | recombinant STEP, OMFP fluorogenic substrate, fluorescence | inhibition, % at 20 µM | 0.25% of 360,000 active;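 active = inhibition at 20 µM, scaled per plate between control wells, above about 37%, limit read from the data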
Target sequence (P54829 whole entry, looked up): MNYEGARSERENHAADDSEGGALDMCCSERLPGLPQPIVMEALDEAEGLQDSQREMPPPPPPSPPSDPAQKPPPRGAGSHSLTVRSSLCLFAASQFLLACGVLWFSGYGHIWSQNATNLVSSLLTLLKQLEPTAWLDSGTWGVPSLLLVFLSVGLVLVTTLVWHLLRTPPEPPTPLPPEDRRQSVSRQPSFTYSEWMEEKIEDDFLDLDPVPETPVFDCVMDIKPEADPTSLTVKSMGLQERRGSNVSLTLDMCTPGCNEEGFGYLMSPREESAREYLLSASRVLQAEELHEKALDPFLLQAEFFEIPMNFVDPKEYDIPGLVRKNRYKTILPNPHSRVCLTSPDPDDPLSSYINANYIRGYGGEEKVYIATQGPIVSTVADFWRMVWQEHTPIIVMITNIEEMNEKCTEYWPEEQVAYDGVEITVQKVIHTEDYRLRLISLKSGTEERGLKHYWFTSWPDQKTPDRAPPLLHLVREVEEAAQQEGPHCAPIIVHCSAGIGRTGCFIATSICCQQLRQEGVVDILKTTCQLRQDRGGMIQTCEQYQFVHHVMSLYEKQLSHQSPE
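System: isolated STEP enzyme; schedule: 20 min enzyme reaction at room temperature, protected from light; medium: Bis-Tris buffer pH 6.0, 2.5 mM DTT, 0.005% Tween 20; signal: fluorescence, 480/540 nm; dosing: single compound dose of 20 µM, 1% DMSO final; also added: OMFP substrate, 25 µM final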
SUMO1-SIM PPI = alters human SUMO1 binding to SIM partners | P63165 | SUMO1 binding to a labelled peptide, TR-FRET, 1 h | inhibition, % at 20 µM | 0.33% of 360,000 active | AID 602429; in the data active = inhibition above about 37%
Scp1 confirm = Scp-1 (human) inhibition, single-dose confirmed; shares compounds with Scp1 inh; recombinant SCP-1 catalytic domain, phosphate release, malachite green absorbance; inhibition, % at 20 µM; 61% of 2,500 active
Scp-1 MG ctr = counter-screen for Scp-1 inhibitors: colorimetric interference; Colorimetric interference counterscreen, malachite green absorbance 630 nm; AID 540313; shares compounds with Scp1 inh; apparent inhibition (interference), % at 20 µM; 2,500 tested, under 10 active;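 note: compounds added after enzyme reaction finished so only phosphate colour detection is probed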
Scp1 DSF = Scp-1 (human) binding by thermal shift; thermal shift relative to vanadate control, % at 40 µM; Recombinant SCP1, Sypro Orange thermal shift Tm; shares compounds with Scp1 inh; 25% of 1,500 active; AID 540329;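 active = substances whose mean melting-temperature shift, as a percentage of the reference inhibitor's shift, reaches about 5.3%, limit read from the data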
DNMT1 confirm = confirmation of human DNMT1 inhibitors; shares compounds with DNMT1 inh; DNMT1 molecular beacon HinP1I cleavage, fluorescence; inhibition, % at 10 µM; 8% of 2,300 active; AID 602385;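 active = average inhibition of at least 30% in the single-concentration confirmation test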
Beacon interf = beacon fluorescence artifact counter-screen; 1% of 2,300 active; AID 602387; activation (fluorescence interference), % at 10 µM; shares compounds with DNMT1 inh; DNMT1 molecular beacon spectral interference counterscreen, fluorescence 485/520;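 active = activation of at least 30% at 10 µM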;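 note: DNMT1 catalytic domain with a HinP1I cleavage step and a FAM/dabcyl DNA beacon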
Numbers stand for hits; i = inactive; nt = no result shown.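 Rule for the calls, unless noted: active = inhibition of at least 30% at 20 µM; inactive = the rest.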

SMILES	LMPTP block	Scp1 inh	CSN deneddyl inh	DNMT1 inh	STEP inh	SUMO1-SIM PPI	Scp1 confirm	Scp-1 MG ctr	Scp1 DSF	DNMT1 confirm	Beacon interf
COc1ccccc1CNC(=O)CSc1ccsc1[N+](=O)[O-]	i	i	i	i	i	i	nt	nt	nt	nt	nt
O=C(COC(=O)c1cccc(Br)c1)NCc1ccco1	i	56	i	87	i	i	53	i	i	i	i
NS(=O)(=O)c1ccc(NC(=O)C2Cc3ccccc3CN2C(=O)c2ccco2)cc1 (stereo not drawn)	i	61	i	59	i	i	66	i	7.9	i	i
Cc1n[nH]c(=O)nc1NCCN(C)C	i	i	i	i	i	i	nt	nt	nt	nt	nt
CC(=O)Nc1ccc(S(=O)(=O)N(Cc2ccco2)CC2CCCO2)cc1 (stereo not drawn)	i	i	i	i	i	i	nt	nt	nt	nt	nt
O=C(NCc1ccc(F)cc1)c1c2c(nc3ccccc13)CCC2	i	52	i	57	i	i	60	i	12	i	i
COc1cc([N+](=O)[O-])ccc1NC(=S)NNC(=O)c1ccc2c(c1)OCO2	i	i	i	i	i	i	nt	nt	nt	nt	nt
CC(C)C(C(=O)NCc1ccccc1)N1CCN(c2ccccc2F)CC1 (stereo not drawn)	i	nt	i	nt	nt	i	nt	nt	nt	nt	nt
CCc1ccc(OCC(=O)N/N=C\c2ccco2)c([N+](=O)[O-])c1	i	79.6	i	81.2	i	i	47.2	i	i	i	i
O=C(NCCCNC(=O)c1ccc(-c2cc(Cl)ccc2Cl)o1)c1cnccn1	i	i	i	i	i	i	nt	nt	nt	nt	nt
CC(C)C[C@@H](CN1C(=O)C(=O)NC[C@@H]1CC(C)C)NC(=O)Cc1ccccc1	i	i	i	i	i	i	i	i	nt	nt	nt
Cc1cc(Br)ccc1SCC(=O)OCC(=O)NCc1ccco1	i	75	i	82	i	i	61	i	i	i	i
COc1cccc(Nc2ccccc2C(=O)O)c1	i	i	i	i	i	i	nt	nt	nt	nt	nt
Cc1cccc(C(=O)Nc2ccc(C(=O)N/N=C/c3ccco3)cc2)c1	i	77.0	i	71.8	i	i	56.0	i	i	i	i
O=C(O)c1ccc(COc2c(F)c(F)c(F)c(F)c2F)o1	i	57	i	56	i	i	48	i	i	i	i
CCN(C(=O)CSc1nnc(-c2cccc(Cl)c2)n1N)c1c(N)n(Cc2ccccc2)c(=O)[nH]c1=O	i	i	i	i	i	i	nt	nt	nt	nt	nt
COc1ccc(-c2cc(CCC(=O)N3CCN(c4cc(C)ccc4C)CC3)on2)cc1	i	i	i	i	i	i	nt	nt	nt	nt	nt
N=C1/C(=C/c2ccco2)C(=O)N=C2SC(CC(=O)N3CCCC3)=NN12	i	73.3	i	63.7	i	i	62.9	i	i	i	i
CC(=O)Nc1ccc2c(COC(=O)CC3Sc4ccccc4NC3=O)cc(=O)oc2c1 (stereo not drawn)	i	57	i	60	i	i	70	i	i	i	i
Cc1cccc2nc3ccccc3cc12	i	i	i	i	i	i	nt	nt	nt	nt	nt
O=C(COC(=O)/C=C/c1ccco1)Nc1ncc(C(F)(F)F)cc1Cl	i	76	i	71	i	i	56	i	6.1	i	i
N=C1/C(=C/c2ccc(Br)o2)C(=O)N=C2SC(CC(=O)N3CCCC3)=NN12	i	87.9	i	66.5	i	57.2	58.0	i	8.1	i	i

Screens (PubChem BioAssay)
